Ratio IC50, inhibition and IC50 data for 14 molecules are collected here from ChEMBL document CHEMBL1143029, “Heme oxygenase inhibition by 2-oxy-substituted 1-(1H-imidazol-1-yl)-4-phenylbutanes: effect of halogen substitution in the phenyl ring” (Bioorg Med Chem, 2007).

The species named for test [1] is Rattus norvegicus. The test is described as follows: Selectivity index, ratio of IC50 for Sprague-Dawley rat brain HO2 to IC50 for Sprague-Dawley rat spleen HO1. Format: tissue-based. The essentials:
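Ratio of IC50(HO-2) to IC50(HO-1). HO-2 comes from Sprague-Dawley rat brain microsomes and HO-1 from spleen microsomes. Both were assayed identically: methemalbumin substrate, 10 min inhibitor pre-incubation at 37 °C, 15 min reaction with 1 mM NADPH, and CO measured by GC. Each IC50 was derived from sigmoidal dose–response fits of percent-control activity.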

Test [2] addresses T1, Heme oxygenase 2 (Rattus norvegicus) (UniProt P23711).
T1 sequence (whole entry): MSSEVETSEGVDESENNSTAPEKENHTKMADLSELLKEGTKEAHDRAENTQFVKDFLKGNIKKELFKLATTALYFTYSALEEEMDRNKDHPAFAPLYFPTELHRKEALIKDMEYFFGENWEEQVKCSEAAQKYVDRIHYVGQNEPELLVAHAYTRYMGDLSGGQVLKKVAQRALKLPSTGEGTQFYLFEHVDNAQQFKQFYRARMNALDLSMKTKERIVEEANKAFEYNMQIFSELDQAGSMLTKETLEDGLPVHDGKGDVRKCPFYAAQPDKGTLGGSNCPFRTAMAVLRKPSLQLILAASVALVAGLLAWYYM
Description: Inhibition of Sprague-Dawley rat brain microsome HO2 at 100 uM relative to control. In a few lines: (§1)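 Spleen (HO-1) or brain (HO-2) microsomes from Sprague-Dawley rats, at 1 mg/mL protein in 100 mM phosphate buffer pH 7.4 with methemalbumin (heme–albumin) as substrate. Inhibitor hydrochloride pre-incubated 10 min at 37 °C, then 1 mM NADPH added for 15 min at 37 °C. Stopped by freezing on dry ice. CO formed measured by gas chromatography; activity given as percent of no-inhibitor control.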

Test [3] concerns the target T2, Heme oxygenase 1 (Rattus norvegicus, UniProt P06762).
T2 sequence (P06762 whole entry): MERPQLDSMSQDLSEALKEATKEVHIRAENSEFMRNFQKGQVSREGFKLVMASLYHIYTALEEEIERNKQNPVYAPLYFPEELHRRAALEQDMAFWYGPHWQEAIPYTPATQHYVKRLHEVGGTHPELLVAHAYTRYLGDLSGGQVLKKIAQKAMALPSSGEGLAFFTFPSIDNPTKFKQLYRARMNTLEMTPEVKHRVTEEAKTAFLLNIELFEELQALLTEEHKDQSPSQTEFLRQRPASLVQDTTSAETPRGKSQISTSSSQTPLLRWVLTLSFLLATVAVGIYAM
The test is described as follows: Inhibition of Sprague-Dawley rat spleen microsome HO1. In kind it is microsomes.

Test [4] deals with T3, Heme oxygenase 2 (Rattus norvegicus, UniProt P23711).
T3 sequence (P23711 whole entry): T1 sequence (whole entry)
The test is described as follows: Inhibition of Sprague-Dawley rat brain microsome HO2.

For test [5], the target named is T4, Heme oxygenase 1 (Rattus norvegicus) (UniProt P06762).
T4 sequence (whole entry): T2 sequence (P06762 whole entry)
Description: Inhibition of Sprague-Dawley rat spleen microsome HO1 at 0.1 uM relative to control. In kind it is microsomes. The essentials:
as §1

The target in test [6] is T4, Heme oxygenase 1 (Rattus norvegicus). The conditions noted are these: Sprague-Dawley, Spleen, Microsome, 100 uM.
Test [7] addresses T1, Heme oxygenase 2 (Rattus norvegicus). Description: Inhibition of Sprague-Dawley rat brain microsome HO2 at 0.1 uM relative to control. The essentials: as §1
Test [8] deals with T4, Heme oxygenase 1 (Rattus norvegicus). Description: Inhibition of Sprague-Dawley rat spleen microsome HO1 at 0.01 uM relative to control. Format: microsomes.

Regarding `OC(CCc1ccc(Cl)cc1)Cn1ccnc1` (stereo not given), the Ratio IC50 in test [1] was 8. This molecule showed an inhibition in test [2] of 90%.
In test [3], `Clc1ccc(CCC2(Cn3ccnc3)OCCO2)cc1` registered a half-maximal inhibitory concentration (IC50) of 4.3 µM. In test [1], the Ratio IC50 was more than 23.2.
For `OC(CCc1ccc(I)cc1)Cn1ccnc1` (stereo not given), the midpoint of inhibition in test [4], the IC50, lay at 1.8 µM.
Turning to `Brc1ccc(CCC2(Cn3ccnc3)OCCO2)cc1`, the Ratio IC50 in test [1] is more than 52.6. In addition, the IC50 in test [4] was more than 100 µM.
As to `O=C(CCc1ccc(I)cc1)Cn1ccnc1`, the inhibition in test [5] worked out at 44%; in test [2], 60%; in test [6] it was 80%; in test [7], 10%. In test [1], the Ratio IC50 is 16.4.
For `Ic1ccc(CCC2(Cn3ccnc3)OCCO2)cc1`, the half-maximal inhibitory concentration (IC50) is 3.7 µM in test [3] and more than 100 µM in test [4]. Also, in test [1], the Ratio IC50 was more than 27.
For the molecule `O=C(CCc1ccccc1)Cn1ccnc1`, the results for the inhibition in test [2] and in test [6] were 60% and 80%, respectively.
As to `Nc1ccc(SC[C@@H]2CO[C@](CCc3ccc(Cl)cc3)(Cn3ccnc3)O2)cc1` [AZALANSTAT], the IC50 was found to be 5.3 µM in test [3] and 24.5 µM in test [4]. Besides, the Ratio IC50 in test [1] came out at 4.6.
Regarding `O=C(CCc1ccc(Br)cc1)Cn1ccnc1`, 9.5 µM corresponded to half-maximal inhibition in test [4] (IC50). In test [2], this molecule registered an inhibition of 60%.
`O=C(CCc1ccc(F)cc1)Cn1ccnc1`: in test [1], the Ratio IC50 was 1.4. In addition, in test [4], the midpoint of inhibition, the IC50, lay at 1.9 µM. Moreover, the figures for the inhibition in test [2], in test [6] and in test [7] were 60%, 80% and 10%, respectively.
With `OC(CCc1ccccc1)Cn1ccnc1` (stereo not given), in test [3], the midpoint of inhibition, the IC50, lay at 6.2 µM. Besides, the Ratio IC50 in test [1] was found to be 2.6.
Consider `OC(CCc1ccc(Br)cc1)Cn1ccnc1` (stereo not given), for which the inhibition in test [5] amounted to 55%; in test [8], 8%.
In test [4], `c1ccc(CCC2(Cn3ccnc3)OCCO2)cc1` returned a half-maximal inhibitory concentration (IC50) of more than 100 µM.
For the molecule `Fc1ccc(CCC2(Cn3ccnc3)OCCO2)cc1`, the IC50 in test [3] is 3.8 µM; in test [4], more than 100 µM. Besides, the Ratio IC50 in test [1] is more than 26.3.

What is called inhibition is the percentage by which the read-out fell short of the control. A high value points to strong suppression. As usually defined, the IC50 is the midpoint of a concentration-inhibition curve. High values mean lower potency, low ones higher potency.
